Experimental data taken from article PMC3746791 (International Journal of Nanomedicine, 2013).

How the values were obtained:
[1] = In vivo biodistribution study; set-up: species or system Kunming mice; details: mice, intravenous, DOX equivalent 5 mg/kg; heart, spleen, lung, kidney
HepG2 cells = assay type: cell-based, human; details: 2 hours, DOX equivalent 30 μg/mL
Method in brief: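 HepG2 cells in DMEM/10% FBS, 37°C, […], exposed 2 h at 37°C to free or liposomal drug at 30 μg/mL DOX equivalent. Confocal: 7 × 10^4 cells/well on cover glass, 50% confluence, PBS-washed, paraformaldehyde-fixed, Triton-permeabilised, DAPI-stained, ex/em 488/560 nm. Flow: 80% confluence, ex 488/em 575 nm, drug-free cells as reference, n = 3. Competition: 100 mM Gal stock added before liposomes.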

[2] = Pharmacokinetic studies in rats; assay type: in vivo, Sprague Dawley rats; details: at 4 hours postinjection, DOX equivalent dose 10 mg/kg
Method in brief: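 Sprague Dawley rats, 5 per group, given 10 mg/kg DOX equivalent. Jugular blood drawn 10 min to 8 h, plasma spun off immediately. Salicylic acid internal standard added, then perchloric acid precipitation. Supernatant run on C18 HPLC in NH4H2PO4 (0.01 mol/L)-acetonitrile-acetic acid (76:24:0.4) at 1.0 mL/min, 233 nm, 40°C. Two-compartment pharmacokinetic modelling.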

Plasma concentration of DOX [2]: 0.18 µg/mL
Compound: COc1cccc2c1C(=O)c1c(O)c3c(c(O)c1C2=O)C[C@@](O)(C(=O)CO)C[C@@H]3O[C@H]1C[C@H](N)[C@H](O)[C@H](C)O1 [Free DOX, doxorubicin]
DOX fluorescence in other organs [1]: fluorescence was also observed in the heart, spleen, and kidney
Cellular uptake of DOX (fluorescence) (HepG2 cells): most intense intracellular fluorescence
